Test results: ChEMBL document CHEMBL1144581, “alpha-Amino acid derivatives as proton pump inhibitors and potent anti-ulcer agents” (2007)
Blank lines part the entries; values can stand above or below the compound they belong to. Active and inactive are the calls of the source. The calls are words filed in the database; no cut-off is given here.

What was measured:
[1] = species on record: Rattus norvegicus; assay: Antisecretory activity in rat pylorus ligation-induced ulcer model determined by ratio of free acidity inhibition in drug treated to untreated control; type: functional
Method in brief: (§1)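 Sprague Dawley rats (130-150 g) fasted 24 h with water ad libitum; pylorus ligated through a midline incision under ether anesthesia. Dosing oral, 1 h before ligation. Gastric juice free and total acidity titrated against 0.01 N NaOH, with Topfer's reagent and phenolphthalein as indicators. Values expressed as ratio of percent inhibition, treated vs control group.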

[2] = species on record: Rattus norvegicus; assay: Inhibition of gastric H+/K(+)-ATPase activity in Sprague-Dawley rat microsomal vesicles at 10 umol; type: microsomes; conditions: Stomach, Microsome
Method in brief: (§2)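 Rat gastric microsomes were prepared by density gradient and differential centrifugation. The medium held 40 mM Tris-HCl pH 7.4, 2 mM MgCl2, 10 mM KCl (water for blank) and […] vesicular protein. Compound was preincubated 30 min at 37 °C. Tris-ATP at 0.3, 1.0 or 3 mM was then added for 20 min and stopped with chilled 10% TCA. Released Pi was read at 530 nm; % inhibition vs control.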

[3] = species on record: Rattus norvegicus; assay: Antisecretory activity in rat pylorus ligation-induced ulcer model determined by ratio of total acidity inhibition in drug treated to untreated control; type: functional; method in brief: as §1
[4] = species on record: Rattus norvegicus; assay: Inhibition of p-NPPase in Sprague-Dawley rat microsomal vesicles at 100 uM in presence of 5.0 mM of p-NPP; type: microsomes; conditions: Microsome
Method in brief: (§3)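 Rat gastric microsomes were assayed in 10 mM PIPES/Tris pH 7.0 with 5 mM KCl. Compound was preincubated 30 min at 37 °C. p-NPP at 1.0, 3.0 or 5.0 mM was added and incubated 20 min at 37 °C, then stopped with 0.5 N NaOH. p-Nitrophenol release was read at 410 nm; % inhibition vs control.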

[5] = species on record: Rattus norvegicus; assay: Inhibition of p-NPPase in Sprague-Dawley rat microsomal vesicles at 30 uM in presence of 1.0 mM of p-NPP; type: microsomes; conditions: Microsome; method in brief: as §3
[6] = species on record: Rattus norvegicus; assay: Inhibition of gastric H+/K(+)-ATPase activity in Sprague-Dawley rat microsomal vesicles at 30 uM in presence of 0.3 mM of ATP; type: microsomes; conditions: Stomach, Microsome; method in brief: as §2
[7] = test system: Rattus norvegicus; assay: Antisecretory activity in rat pylorus ligation-induced ulcer model assessed as inhibition of free acidity of gastric juice at 10 mg/kg; type: functional, organism-based; parameters: dose 10 mg/kg; method in brief: as §1
[8] = species on record: Rattus norvegicus; assay: Inhibition of gastric H+/K(+)-ATPase activity in Sprague-Dawley rat microsomal vesicles at 30 uM in presence of 3.0 mM of ATP; type: microsomes; conditions: Stomach, Microsome; method in brief: as §2
[9] = test system: Rattus norvegicus; assay: Antisecretory activity in rat pylorus ligation-induced ulcer model assessed as inhibition of total acidity of gastric juice at 20 mg/kg; type: functional, organism-based; parameters: dose 20 mg/kg; method in brief: as §1
[10] = species on record: Rattus norvegicus; assay: Inhibition of gastric H+/K(+)-ATPase activity in Sprague-Dawley rat microsomal vesicles at 30 uM in presence of 1.0 mM of ATP; type: microsomes; conditions: Stomach, Microsome; method in brief: as §2
[11] = species on record: Rattus norvegicus; assay: Inhibition of p-NPPase in Sprague-Dawley rat microsomal vesicles at 10 uM in presence of 3.0 mM of p-NPP; type: microsomes; conditions: Microsome; method in brief: as §3
[12] = species on record: Rattus norvegicus; assay: Inhibition of gastric H+/K(+)-ATPase activity in Sprague-Dawley rat microsomal vesicles at 3 uM in presence of 1.0 mM of ATP; type: microsomes; conditions: Stomach, Microsome; method in brief: as §2
[13] = species on record: Rattus norvegicus; assay: Inhibition of p-NPPase in Sprague-Dawley rat microsomal vesicles at 10 uM in presence of 1.0 mM of p-NPP; type: microsomes; conditions: Microsome; method in brief: as §3
[14] = species on record: Rattus norvegicus; assay: Inhibition of gastric proton pump activity of gastric H(+)/K(+) ATPase in Sprague-Dawley rat microsomal vesicles before washing at 10 uM; type: microsomes; conditions: Stomach, Microsome
[15] = species on record: Rattus norvegicus; assay: Inhibition of p-NPPase in Sprague-Dawley rat microsomal vesicles at 30 uM in presence of 5.0 mM of p-NPP; type: microsomes; conditions: Microsome; method in brief: as §3
[16] = species on record: Rattus norvegicus; assay: Inhibition of gastric proton pump activity of gastric H(+)/K(+) ATPase in Sprague-Dawley rat microsomal vesicles after washing at 10 uM; type: microsomes; conditions: Stomach, Microsome
[17] = species on record: Rattus norvegicus; assay: Inhibition of gastric H+/K(+)-ATPase activity in Sprague-Dawley rat microsomal vesicles at 3 uM in presence of 3.0 mM of ATP; type: microsomes; conditions: Stomach, Microsome; method in brief: as §2
[18] = species on record: Rattus norvegicus; assay: Inhibition of p-NPPase in Sprague-Dawley rat microsomal vesicles at 10 uM in presence of 5.0 mM of p-NPP; type: microsomes; conditions: Microsome; method in brief: as §3
[19] = species on record: Rattus norvegicus; assay: Inhibition of p-NPPase in Sprague-Dawley rat microsomal vesicles at 3 uM in presence of 1.0 mM of p-NPP; type: microsomes; conditions: Microsome; method in brief: as §3
[20] = species on record: Rattus norvegicus; assay: Inhibition of gastric H+/K(+)-ATPase activity in Sprague-Dawley rat microsomal vesicles at 10 uM in presence of 3.0 mM of ATP; type: microsomes; conditions: Stomach, Microsome; method in brief: as §2
[21] = species on record: Rattus norvegicus; assay: Inhibition of p-NPPase in Sprague-Dawley rat microsomal vesicles at 3 uM in presence of 3.0 mM of p-NPP; type: microsomes; conditions: Microsome; method in brief: as §3
[22] = species on record: Rattus norvegicus; assay: Inhibition of p-NPPase in Sprague-Dawley rat microsomal vesicles at 30 uM in presence of 3.0 mM of p-NPP; type: microsomes; conditions: Microsome; method in brief: as §3
[23] = species on record: Rattus norvegicus; assay: Inhibition of gastric H+/K(+)-ATPase activity in Sprague-Dawley rat microsomal vesicles at 3 uM in presence of 0.3 mM of ATP; type: microsomes; conditions: Stomach, Microsome; method in brief: as §2
[24] = species on record: Rattus norvegicus; assay: Inhibition of gastric H+/K(+)-ATPase activity in Sprague-Dawley rat microsomal vesicles at 10 uM in presence of 0.3 mM of ATP; type: microsomes; conditions: Stomach, Microsome; method in brief: as §2
[25] = species on record: Rattus norvegicus; assay: Inhibition of gastric H+/K(+)-ATPase activity in Sprague-Dawley rat microsomal vesicles at 10 uM in presence of 1.0 mM of ATP; type: microsomes; conditions: Stomach, Microsome; method in brief: as §2

SMILES: CC(C)(C)OC(=O)[C@@H]1CCC(=O)N1Cc1ccccc1Cl
Activity [1]: 0.17 | inhibition [2]: 88% | Activity [3]: 0.27

SMILES: O=C(O)[C@@H]1CCC(=O)N1Cc1cccc2ccccc12
Activity [1]: 0.35 | inhibition [2]: 53% | Activity [3]: 0.91

SMILES: Cc1ccc(CN2C(=O)CC[C@H]2C(=O)OC(C)(C)C)cc1
Activity [1]: 0.48 | inhibition [2]: 79% | Activity [3]: 0.52

SMILES: CCOC(=O)N1CCC[C@H]1C(=O)OC
Activity [1]: 0.59 | inhibition [2]: 68% | Activity [3]: 0.64

SMILES: CC(C)(C)OC(=O)[C@@H]1CCC(=O)N1Cc1ccccc1
Activity [1]: 0.34 | inhibition [2]: 92% | Activity [3]: 0.52

SMILES: O=C(O)[C@@H]1CCC(=O)N1Cc1ccccc1Cl
Activity [1]: 0.66 | inhibition [2]: 32% | Activity [3]: 0.51

SMILES: COc1ccc2[nH]c([S+]([O-])Cc3ncc(C)c(OC)c3C)nc2c1 (centres undefined)
inhibition [4]: 96% | inhibition [5]: 77% | inhibition [6]: 75% | Activity [7]: Active | inhibition [8]: 76% | Activity [9]: Active | inhibition [10]: 71% | inhibition [11]: 52% | inhibition [12]: 38% | inhibition [13]: 54% | inhibition [14]: 60% | inhibition [15]: 79% | inhibition [16]: 90% | inhibition [17]: 34% | inhibition [18]: 48% | inhibition [19]: 28% | inhibition [20]: 53% | inhibition [21]: 28% | inhibition [22]: 78% | inhibition [23]: 38% | inhibition [24]: 56% | inhibition [25]: 51%

SMILES: COC(=O)[C@@H]1CCC(=O)N1Cc1ccc(Cl)cc1
Activity [1]: 0.67 | inhibition [2]: 46% | Activity [3]: 1.01

SMILES: CC(C)N1C(=O)CC[C@H]1C(=O)OC(C)(C)C
Activity [1]: 0.72 | inhibition [2]: 52% | Activity [3]: 0.69

Continued, in another order:

inhibition [2]: 10%
SMILES: CCOC(=O)[C@@H](NC(=O)OCc1ccccc1)C(O)C#C[Si](C)(C)C (some centres undefined)
Activity [1]: 1.01 | Activity [3]: 1

inhibition [2]: 44%
SMILES: O=C(O)[C@@H]1CCC(=O)N1Cc1ccccc1
Activity [1]: 0.86 | Activity [3]: 0.93

inhibition [2]: 58%
SMILES: O=C(O)[C@@H]1CCCN1C(=O)/C=C/c1ccccc1
Activity [1]: 0.65 | Activity [3]: 0.76

inhibition [2]: 62%
SMILES: COC(=O)[C@@H]1CCCN1C(=O)/C=C/c1ccccc1
Activity [1]: 0.47 | Activity [3]: 0.59

inhibition [2]: 92%
SMILES: O=C(O)[C@@H]1CCCN1C(=O)Cc1ccccc1
Activity [1]: 0.41 | Activity [3]: 0.38

inhibition [2]: 65%
SMILES: CCOC(=O)[C@@H](NC(=O)OCc1ccccc1)C(O)/C=C/c1ccccc1 (some centres undefined)
Activity [1]: 0.93 | Activity [3]: 0.98
